# Assays:
# [1] = target: T1, 5-hydroxytryptamine receptor 4 (Homo sapiens, UniProt Q13639); test: Antagonist activity at Rluc-tagged human 5HT4R expressed in human SH-SY5Y cells assessed as inhibition of serotonin-induced receptor/Gbeta1 coupling by BRET assay; type: cell-based
# In short: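 Cell-free BRET on enriched membranes (5 µg protein in PBS) from […] neuroblastoma cells retrovirally co-expressing Rluc-tagged human 5-HT4R and RGFP-fused Gβ1. Coupling was induced with 100 nM serotonin and inhibited by ligand at 8 log-spaced concentrations. IC50 for 50% inhibition of coupling was computed from the concentration-inhibition curves.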
# [2] = target: 5-hydroxytryptamine receptor 4 (Cavia porcellus, UniProt O70528); test: Displacement of [3H]GR113808 from Dunkin-Hartley guinea pig brain striatum 5HT4R after 30 mins
# In short: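 Striatal crude membranes from decapitated guinea pigs, diluted in 50 mM Hepes pH 7.4, were incubated with [3H]17 (0.2 nM final) at 37 °C for 30 min. Separation by rapid filtration on PEI-treated GF/B filters, then scintillation counting. Nonspecific binding was defined with 30 µM 5-HT. Ki was derived as IC50/(1+L/Kd). Mean ± SEM of 3 independent determinations run in duplicate.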
# [3] = target: T1, 5-hydroxytryptamine receptor 4; test: Partial agonist activity at Rluc-tagged human 5HT4R expressed in human SH-SY5Y cells assessed as effect on serotonin-induced receptor/Gbeta1 coupling by BRET assay; type: cell-based
# In short: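 BRET on membranes (5 µg protein in PBS) from […] cells co-expressing Rluc-human 5-HT4R and RGFP-Gβ1, with ligand at 10 µM. The baseline recorded without ligand was subtracted, and the BRET ratio was expressed relative to that obtained with 10 µM serotonin. Means ± SEM of 3 determinations.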
# T1 sequence (Q13639 whole entry, the tested form may be a part): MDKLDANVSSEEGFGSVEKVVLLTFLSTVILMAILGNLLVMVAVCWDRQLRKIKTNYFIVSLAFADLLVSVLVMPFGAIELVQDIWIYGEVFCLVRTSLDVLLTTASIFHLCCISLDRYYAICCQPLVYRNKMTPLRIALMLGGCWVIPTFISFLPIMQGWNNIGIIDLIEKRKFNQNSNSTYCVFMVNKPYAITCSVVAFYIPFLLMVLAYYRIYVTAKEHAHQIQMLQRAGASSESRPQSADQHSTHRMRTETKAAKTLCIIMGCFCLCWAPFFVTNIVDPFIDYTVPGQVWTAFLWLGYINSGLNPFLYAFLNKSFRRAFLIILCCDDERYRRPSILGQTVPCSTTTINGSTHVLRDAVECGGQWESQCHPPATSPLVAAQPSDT
# 5-hydroxytryptamine receptor 4 (Cavia porcellus, UniProt O70528), sequence (O70528 whole entry): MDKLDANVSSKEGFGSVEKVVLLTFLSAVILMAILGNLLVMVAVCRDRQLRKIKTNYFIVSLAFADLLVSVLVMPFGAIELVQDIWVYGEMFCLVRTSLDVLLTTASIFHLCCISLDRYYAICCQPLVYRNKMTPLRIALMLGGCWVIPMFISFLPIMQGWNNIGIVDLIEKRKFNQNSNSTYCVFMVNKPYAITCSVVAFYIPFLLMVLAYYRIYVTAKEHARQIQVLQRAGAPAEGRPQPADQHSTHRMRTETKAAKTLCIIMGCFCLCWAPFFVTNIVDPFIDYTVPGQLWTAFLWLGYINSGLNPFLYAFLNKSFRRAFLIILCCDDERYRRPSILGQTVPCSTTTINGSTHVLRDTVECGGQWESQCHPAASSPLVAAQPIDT
Structure (SMILES),IC50 [1],Ki [2],IC50 [3]
COc1cc2c3c(cccc3n1)CN(CCCN1CCCCC1)C2=O,916 nM,283 nM,
O=C1c2cccc3nc(N4CCCC4)cc(c23)C(=O)N1CCCN1CCCCC1,,> 1000 nM,
O=C1c2cccc3nc(Cl)cc(c23)C(=O)N1CCCN1CCCCC1,453 nM,105 nM,
COc1cc(C(=O)NCCCN2CCCCC2)c2ccccc2n1,,> 1000 nM,

# Now from value to compound:
IC50 [1],Ki [2],IC50 [3],Structure (SMILES)
,19 nM,49 nM,COc1cc(N)c(Cl)cc1C(=O)OCCCN1CCCCC1
,> 1000 nM,,O=C1c2cc(N3CCCC3)nc3cccc(c23)CN1CCCN1CCCCC1
110 nM,44 nM,,COc1cc2c3c(cccc3n1)C(=O)N(CCCN1CCCCC1)C2=O
203 nM,52 nM,,COc1cc(C(=O)OCCCN2CCCCC2)c2ccccc2n1
,563 nM,195 nM,O=C1c2cc(Cl)nc3cccc(c23)CN1CCCN1CCCCC1
,344 nM,,O=C1c2cccc3nc(N4CCCCC4)cc(c23)C(=O)N1CCCN1CCCCC1

# From ChEMBL document CHEMBL3286104, “Synthesis and structure-activity relationship studies in serotonin 5-HT4 receptor ligands based on a benzo[de][2,6]naphthridine scaffold” (Eur J Med Chem, 2014)
